Assay results from the array DNA melting data of Ke et al. (doi:10.1101/2024.01.08.574731).

Assays:
[1] = folding enthalpy; higher = less favourable; fluorescence melt of hairpins on a sequencing array, two-state fit; settings: sodium 0.088 M
In short: (§1)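 Library hairpins on a sequenced MiSeq flow cell carried annealed Cy3 and quencher oligos, and their Cy3 fluorescence was imaged in 50 mM Na-HEPES pH 8.0 with 25 mM NaCl, in 2.5 °C steps up to 60 °C. Signals were normalised to Cy3 before quenching and to control constructs. Melting temperature and folding enthalpy were obtained from bootstrapped two-state fits, combined by inverse-variance weighting across four replicates, and the fitted temperatures were then raised by 9.35 °C to match UV melts.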

[2] = melting temperature; fluorescence melt of hairpins on a sequencing array, two-state fit, raised by 9.35 °C to match UV melts; settings: sodium 0.088 M
In short: as §1

Sequence | folding enthalpy [1] | Tm [2]
GATCCCTGTTGGGATC ((((((....)))))) | -42.8 kcal/mol | 62 °C
GCGTACGAAAGTATACGC ((((((....)))..))) | -34 kcal/mol | 51.4 °C
GGGCAGGCGAAAGCCCCC (((..(((....)))))) | -14.5 kcal/mol | 46 °C
GGCTATGGAAACACAGCC ((((.((....)).)))) | -29.9 kcal/mol | 43.2 °C
TCGCTGAAAAGCGA (((((....))))) | -17.4 kcal/mol | 68.8 °C
GCGATGCGAAAGCGTAGC ((.(.((....)).).)) | -24.6 kcal/mol | 54.8 °C
GAAACCGAAAGGTATTTC ((((((....)))..))) | -12.4 kcal/mol | 26.6 °C
GTTTAGAAATAAAC (((((....))))) | -9.32 kcal/mol | 28.4 °C
GAGGTCGGAAACGACCCC (.(((((....))))).) | -9.23 kcal/mol | 48.3 °C
GCAGTCGGAAACGACTAC (.(((((....))))).) | -13.4 kcal/mol | 41.7 °C
GCTCCTCGAAAGAGCAGC (((.(((....))).))) | -21.5 kcal/mol | 40.6 °C
GATCGAAAATCGATC ((((((...)))))) | -29.9 kcal/mol | 47.6 °C
GGAGTAGGAAACTACCCC ((.((((....)))).)) | -24.4 kcal/mol | 35.1 °C
GTGCCCGAAAGGGATCAC ((((((....)))..))) | -13.2 kcal/mol | 40.3 °C
GATACCGAAAGGTGTATC ((((((....)))..))) | -14.8 kcal/mol | 35.9 °C
GTATCTGGAAACAGATGC (.(((((....))))).) | -21.2 kcal/mol | 46.9 °C
GGTGGTGGAAACATCACC ((((.((....)).)))) | -41.3 kcal/mol | 52.3 °C
GAAACCGAAAGGTACTTC ((((((....)))..))) | -17.8 kcal/mol | 34.6 °C
GATCCTCATGAGGATC ((((((....)))))) | -41.1 kcal/mol | 58.4 °C
GGTCCTGGAAACGGGACC (((((.(....).))))) | -57.4 kcal/mol | 57.3 °C
GCAATCCGAAAGGATGC (((.(((....)))))) | -26 kcal/mol | 56.4 °C
GCTCTGCGAAAGCAAGC (((.(((....)))))) | -16.8 kcal/mol | 48.2 °C
GATCGTAACACGATC ((((((...)))))) | -37.4 kcal/mol | 57.5 °C

Sequence | folding enthalpy [1] | Tm [2]
GCTCTCGAAAGAGGTAGC ((((((....)))..))) | -25.4 kcal/mol | 38.4 °C
GGCCTGGGAAACTAGGCC (((((.(....).))))) | -49.7 kcal/mol | 59.2 °C
GTCCGCGAAAGCGAGGAC ((((((....)))..))) | -21 kcal/mol | 54.9 °C
GGCTTTGCGAAAGCAGCC (((..(((....)))))) | -17.2 kcal/mol | 52.1 °C
GTTTGGGGAAACCCAAGC (.(((((....))))).) | -21.9 kcal/mol | 43.5 °C
GATCAGACCCTGATC ((((((...)))))) | -33.4 kcal/mol | 47.7 °C
GGGATTGGAAACAGTCCC ((((.((....)).)))) | -31.5 kcal/mol | 48.8 °C
GATCCACAGCTGGATC ((((((....)))))) | -31.7 kcal/mol | 47.6 °C
AGCTAGAAATAGCT (((((....))))) | -14.9 kcal/mol | 41.3 °C
GTGGTAGGAAACTACCGC (.(((((....))))).) | -32.5 kcal/mol | 52.5 °C
GCTGAAGGAAACTTTAGC (((.(((....))).))) | -29.2 kcal/mol | 41.5 °C
GCTGCAGCGAAAGCTAGC (((..(((....)))))) | -11.9 kcal/mol | 48.7 °C
GGAGTGCGAAAGCATTCC (((.(((....))).))) | -30.4 kcal/mol | 58.1 °C
GGAGGTTCGAAAGAATCC (((..(((....)))))) | -14.4 kcal/mol | 28.9 °C
GTCCTGGCGAAAGCCGAC (((..(((....)))))) | -9.43 kcal/mol | 32.9 °C
GTATCGGAAACGATAC ((((((....)))))) | -40.4 kcal/mol | 55.5 °C
GTTACCGAAAGGTAAC ((((((....)))))) | -34.6 kcal/mol | 66.4 °C
GTAGAGGGAAACCTCTGC (.(((((....))))).) | -23.1 kcal/mol | 45.9 °C
GGGATTGGAAACAACCCC (((.(((....))).))) | -28 kcal/mol | 42.4 °C
GAAAGGCCGAAAGGCTTC (((..(((....)))))) | -8.26 kcal/mol | 28.5 °C
GCCTTCGAAAGAAGTGGC ((((((....)))..))) | -22 kcal/mol | 44.5 °C
GCCCCAGGAAACCAGGGC ((((..(....)..)))) | -23.4 kcal/mol | 45.6 °C
GGTACCGAAAGGTCGACC ((((((....)))..))) | -13.6 kcal/mol | 36.5 °C

Sequence | folding enthalpy [1] | Tm [2]
GTACGCGAAAGCGATTAC ((((((....)))..))) | -11.2 kcal/mol | 29.7 °C
GTCACTTCGAAAGAAGAC (((..(((....)))))) | -8.67 kcal/mol | 26.7 °C
GCGTTGCGAAAGCCTCGC (((..((....))..))) | -18.5 kcal/mol | 58.1 °C
GTAGGAGGAAACTCCTAC (((((((....))))))) | -38 kcal/mol | 57.5 °C
GCCAACGAAAGTTGAGGC ((((((....)))..))) | -19.4 kcal/mol | 48.5 °C
GGGCACGAAAGTGTCCCC ((((((....)))..))) | -12 kcal/mol | 65.1 °C
GTAGCTCGAAAGAGTTAC (((.(((....))).))) | -33.6 kcal/mol | 50.6 °C
GAGCTGAAAAGCTC (((((....))))) | -27.2 kcal/mol | 57.2 °C
GCATTATCGAAAGATTGC (((..(((....)))))) | -14.4 kcal/mol | 30.6 °C
GATCCTGGGAGGATC ((((((...)))))) | -33.8 kcal/mol | 51 °C
GCGGTGGCGAAAGCCCGC (((..(((....)))))) | -23.3 kcal/mol | 66.9 °C
GATCTTGCTAAGATC ((((((...)))))) | -31.8 kcal/mol | 45.4 °C
GCCTACGAAAGTATAGGC ((((((....)))..))) | -25.5 kcal/mol | 49.3 °C
GATCCAGCGATGGATC ((((((....)))))) | -42.4 kcal/mol | 55.6 °C
GATCGCCGAAAGGCTATC (((.(((....))).))) | -20.4 kcal/mol | 42.1 °C
GCAAACGAAAGTTATGC ((((((....))).))) | -24.3 kcal/mol | 38.4 °C
GCTAAGCGAAAGCTTCGC ((.((((....)))).)) | -20.9 kcal/mol | 53.8 °C
CGTCCGGAAACGGGAACG ((((((....)))..))) | -22.5 kcal/mol | 38.9 °C
GATCTGAACACAGATC ((((((....)))))) | -34.7 kcal/mol | 48.4 °C
GTGACCGAAAGGTGACAC ((((((....)))..))) | -16 kcal/mol | 42.8 °C
GTGCGCGGAAACGCGTGC (..((((....))))..) | -16.7 kcal/mol | 57 °C
GGAAGTGGAAACGTTTCC ((((..(....)..)))) | -13.3 kcal/mol | 37.6 °C
GGCTCAACGAAAGTTGCC (((..(((....)))))) | -13.7 kcal/mol | 38.2 °C

Sequence | folding enthalpy [1] | Tm [2]
GTCTTCGGAAACGAGGAC (((.(((....))).))) | -39.1 kcal/mol | 49.7 °C
GCACTCGAAAGAGGTGC ((((((....))).))) | -29.1 kcal/mol | 54.4 °C
GATCAGCAAACTGATC ((((((....)))))) | -32 kcal/mol | 48.2 °C
GATCTGCAGTCAGATC ((((((....)))))) | -34.5 kcal/mol | 49.2 °C
GTGGTGGGAAACCATCGC (.(.(((....))).).) | -24.9 kcal/mol | 41.6 °C
GCAATGCGAAAGCTTGGC ((.(.((....)).).)) | -19.1 kcal/mol | 40.6 °C
GGACTAGGAAACTAGTTC (.(((((....))))).) | -31.9 kcal/mol | 41.3 °C
GAGGGCGGAAACGCTCTC (((.(((....))).))) | -31.9 kcal/mol | 57.2 °C
GGTAGCACGAAAGTGACC (((..(((....)))))) | -13.9 kcal/mol | 32.2 °C
GCAGTACCGAAAGGTTGC (((..(((....)))))) | -20.4 kcal/mol | 43.3 °C
GGTTTCGGAAACAAAACC (((((.(....).))))) | -22.7 kcal/mol | 36.6 °C
GCCCAGCGAAAGCGGAGC ((.(.((....)).).)) | -12.7 kcal/mol | 53.1 °C
GCGCTGGGAAACCGGTGC ((.(.((....)).).)) | -42.6 kcal/mol | 51.5 °C
GGTGATCGAAAGATTACC (((.(((....))).))) | -46.1 kcal/mol | 51.1 °C
GGGTTCGAAAGAATTCCC ((((((....)))..))) | -20.4 kcal/mol | 33.8 °C
GCTCTCACGAAAGTGAGC (((..(((....)))))) | -7.6 kcal/mol | 35.8 °C
GATTTCGAAAGAAATC ((((((....)))))) | -38.2 kcal/mol | 55 °C
GGGCACGAAAGTGCTCCC ((((((....)))..))) | -9.92 kcal/mol | 53.1 °C
GGTTCAGGAAACTAAACC ((((.((....)).)))) | -15.3 kcal/mol | 28.6 °C
GTGTCCCGAAAGGGCCAC (((.(((....))).))) | -23.8 kcal/mol | 56.4 °C
GCCTCCACGAAAGTGGGC (((..(((....)))))) | -7.76 kcal/mol | 46.9 °C
GCGTAACGAAAGTTCGC (((.(((....)))))) | -36.1 kcal/mol | 55.9 °C
GCTCTCGAAAGAGTGAGC ((((((....)))..))) | -26 kcal/mol | 41.6 °C
